Laboratory results published in ChEMBL document CHEMBL2311390, “Synthesis and preliminary evaluation of pharmacological properties of some piperazine derivatives of xanthone” (Bioorg Med Chem, 2013).

Assays:
Rattus norvegicus [1] = test: Cardiotoxicity in Wistar rat assessed as QT interval at 10 mg/kg, iv after 5 mins by ECG analysis; assay type: toxicity, organism-based; parameters: dose 10 mg/kg, route intravenous; conditions: in vivo
Method in brief: (§1)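 Male normotensive Wistar rats, 170–350 g, six per group. Compound given iv at a constant volume of 1 mL/kg. ECG was recorded just before dosing and at 1, 5 and 15 min after. PQ, QRS and QT intervals and heart rate were read from the trace. Groups were compared by one-way ANOVA.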

Rattus norvegicus [2] = test: Hypotensive activity in normotensive Wistar rat assessed as reduction of diastolic blood pressure at 2.5 mg/kg, iv after 20 mins; assay type: functional, Artery
Method in brief: (§2)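 Male normotensive Wistar rats (170–350 g) were anaesthetised with thiopental 75 mg/kg ip. The right carotid artery was cannulated with heparin-saline tubing for pressure recording. After a 5 min stabilisation, compound was injected into a caudal vein at 1 mL/kg. Systolic and diastolic pressure were followed up to 60 min. Data are means ± SEM of 5–6 animals, compared by one-way ANOVA.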

Rattus norvegicus [3] = test: Hypotensive activity in normotensive Wistar rat assessed as reduction of systolic blood pressure at 2.5 mg/kg, iv after 10 mins; assay type: functional, Artery; method in brief: as §2
[4] = Displacement of [3H]CGP-12177 from beta1-adrenergic receptor in rat cerebral cortex by liquid scintillation counting; assay type: tissue-based
Method in brief: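 Rat cerebral cortex was homogenised in ice-cold 50 mM Tris-HCl pH 7.6 and spun at 20,000 g for 20 min at 0–4 °C, then washed once. Radioligands: [3H]prazosin 0.2 nM for α1, [3H]clonidine 2 nM for α2, [3H]CGP-12177 0.2 nM for β1. Test compounds were run at 7–8 concentrations from 10^-11 to 10^-4 M. Nonspecific binding was defined with phentolamine (α1), clonidine (α2) or propranolol (β1). Counting was by liquid scintillation, in duplicate. Ki was derived by Cheng–Prusoff from 2–3 experiments.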

Rattus norvegicus [5] = test: Hypotensive activity in normotensive Wistar rat assessed as reduction of diastolic blood pressure at 2.5 mg/kg, iv after 5 mins; assay type: functional, Artery; method in brief: as §2
Rattus norvegicus [6] = test: Hypotensive activity in normotensive Wistar rat assessed as reduction of systolic blood pressure at 2.5 mg/kg, iv after 30 mins; assay type: functional, Artery; method in brief: as §2
Rattus norvegicus [7] = test: Hypotensive activity in normotensive Wistar rat assessed as reduction of systolic blood pressure at 2.5 mg/kg, iv after 5 mins; assay type: functional, Artery; method in brief: as §2
Rattus norvegicus [8] = test: Hypotensive activity in normotensive Wistar rat assessed as reduction of systolic blood pressure at 2.5 mg/kg, iv after 20 mins; assay type: functional, Artery; method in brief: as §2
Rattus norvegicus [9] = test: Hypotensive activity in normotensive Wistar rat assessed as reduction of diastolic blood pressure at 2.5 mg/kg, iv after 60 mins; assay type: functional, Artery; method in brief: as §2
Rattus norvegicus [10] = test: Hypotensive activity in normotensive Wistar rat assessed as reduction of systolic blood pressure at 2.5 mg/kg, iv after 60 mins; assay type: functional, Artery; method in brief: as §2
Rattus norvegicus [11] = test: Hypotensive activity in normotensive Wistar rat assessed as reduction of diastolic blood pressure at 2.5 mg/kg, iv after 30 mins; assay type: functional, Artery; method in brief: as §2
Rattus norvegicus [12] = test: Cardiotoxicity in Wistar rat assessed as hear beats per min at 5 mg/kg, iv after 15 mins by ECG analysis; assay type: toxicity, organism-based; parameters: dose 5 mg/kg, route intravenous; conditions: in vivo, 0.25 h; method in brief: as §1
Rattus norvegicus [13] = test: Hypotensive activity in normotensive Wistar rat assessed as reduction of diastolic blood pressure at 2.5 mg/kg, iv after 10 mins; assay type: functional, Artery; method in brief: as §2
Rattus norvegicus [14] = test: Cardiotoxicity in Wistar rat assessed as hear beats per min at 5 mg/kg, iv after 5 mins by ECG analysis; assay type: toxicity, organism-based; parameters: dose 5 mg/kg, route intravenous; conditions: in vivo; method in brief: as §1

Row | Ki [4] [µM] | SMILES | Activity (Rattus norvegicus [1]) [ms] | Activity (Rattus norvegicus [2]) [mmHg] | Activity (Rattus norvegicus [3]) [mmHg] | Activity (Rattus norvegicus [5]) [mmHg] | Activity (Rattus norvegicus [6]) [mmHg] | Activity (Rattus norvegicus [7]) [mmHg] | Activity (Rattus norvegicus [8]) [mmHg] | Activity (Rattus norvegicus [9]) [mmHg] | Activity (Rattus norvegicus [10]) [mmHg] | Activity (Rattus norvegicus [11]) [mmHg] | Activity (Rattus norvegicus [12]) [bpm] | Activity (Rattus norvegicus [13]) [mmHg] | Activity (Rattus norvegicus [14]) [bpm]
1 |  | Cl.Cl.Cl.O=c1c2ccc(Cl)cc2oc2c(OCC(O)CN3CCN(CCOc4ccccc4)CC3)cccc12 (racemic) | 54.4 |  |  |  |  |  |  |  |  |  |  |  | 
2 | 43 | Cl.Cl.Cl.O=c1c2ccc(Cl)cc2oc2c(OCC(O)CN3CCN(C/C=C/c4ccccc4)CC3)cccc12 (racemic) |  | 110.4 | 133 | 103.2 | 129.8 | 125 | 130.8 | 108.6 | 126.8 | 110.8 | 329.3 | 110.6 | 317.3
3 |  | Cl.Cl.Cl.O=c1c2ccc(Cl)cc2oc2c(OCC(O)CN3CCN(Cc4ccccc4)CC3)cccc12 (racemic) | 74 | 134.5 | 149.5 | 128.7 | 152.2 | 147.2 | 152.5 | 134.2 | 151.2 | 134.2 |  | 132.2 | 
4 | 5.2 | Cl.Cl.O=c1c2ccccc2oc2c(OCC(O)CN3CCN(C/C=C/c4ccccc4)CC3)cccc12 (racemic) |  | 114 | 144.2 | 118.4 | 132.6 | 144.2 | 139.8 | 105 | 125.6 | 110.8 | 309 | 117.2 | 328
